The target in experiment [1] is T1, Oxytocin receptor (Homo sapiens) (UniProt P30559).
T1 sequence (whole entry): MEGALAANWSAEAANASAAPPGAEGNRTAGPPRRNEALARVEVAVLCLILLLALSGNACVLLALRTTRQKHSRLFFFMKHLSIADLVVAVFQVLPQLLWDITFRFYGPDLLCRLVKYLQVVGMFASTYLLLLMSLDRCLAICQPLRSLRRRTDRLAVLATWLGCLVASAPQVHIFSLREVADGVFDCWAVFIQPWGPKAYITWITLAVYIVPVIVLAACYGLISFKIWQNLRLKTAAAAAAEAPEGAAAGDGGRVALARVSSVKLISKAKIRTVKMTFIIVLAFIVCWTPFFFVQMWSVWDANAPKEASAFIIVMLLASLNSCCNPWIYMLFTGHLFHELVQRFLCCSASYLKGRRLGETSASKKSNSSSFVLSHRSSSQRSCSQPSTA
As to the kind of experiment: Antagonist activity at human OTR expressed in HEK293 cell membranes assessed as inhibition of OT-induced IP1 accumulation by measuring IP1 level at 100 nM measured after 1 hr by flourescence assay relative to control. Format: functional, cell-based. Also on record: scale not given: the % may be the effect or the level left.

In experiment [2] the target is T1, Oxytocin receptor (Homo sapiens). As to the kind of experiment: Antagonist activity at human OTR expressed in HEK293 cell membranes assessed as inhibition of OT-induced IP1 accumulation by measuring IP1 level at 10 uM measured after 1 hr by fluorescence assay relative to control. Also on record: scale not given: the % may be the effect or the level left. Format: functional, cell-based.

In experiment [3] the target is T2, Oxytocin receptor (Homo sapiens, UniProt P30559).
T2 sequence (P30559 whole entry): T1 sequence (whole entry)
As to the kind of experiment: Antagonist activity at human OTR expressed in HEK293 cell membranes assessed as inhibition of OT-induced IP1 accumulation measured after 1 hr by fluorescence assay. Format: functional, cell-based.

Experiment [4] deals with T3, Vasopressin V1a receptor (Homo sapiens, UniProt P37288). As to the kind of experiment: Antagonist activity at human vasopressin 1a receptor expressed in HEK293 cell membranes assessed as inhibition of AVP-induced IP1 accumulation by measuring IP1 level at 100 nM measured after 1 hr by fluorescence assay relative to control. It counts as functional, cell-based. The arrangement: scale not given: the % may be the effect or the level left.
Target sequence in this assay (P37288 whole entry, looked up): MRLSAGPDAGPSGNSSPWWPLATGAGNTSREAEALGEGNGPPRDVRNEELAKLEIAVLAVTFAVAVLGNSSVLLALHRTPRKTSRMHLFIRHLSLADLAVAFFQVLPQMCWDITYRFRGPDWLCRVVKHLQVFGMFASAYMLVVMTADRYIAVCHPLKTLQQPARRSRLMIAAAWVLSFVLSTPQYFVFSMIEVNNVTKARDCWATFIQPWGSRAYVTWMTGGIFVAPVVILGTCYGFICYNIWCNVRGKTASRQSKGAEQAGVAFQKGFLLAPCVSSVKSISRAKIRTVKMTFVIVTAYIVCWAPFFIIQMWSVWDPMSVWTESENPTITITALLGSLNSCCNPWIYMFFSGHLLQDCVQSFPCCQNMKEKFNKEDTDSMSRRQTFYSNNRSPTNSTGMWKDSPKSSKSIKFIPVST

Experiment [5] addresses T3, Vasopressin V1a receptor. As to the kind of experiment: Antagonist activity at human vasopressin 1a receptor expressed in HEK293 cell membranes assessed as inhibition of AVP-induced IP1 accumulation by measuring IP1 level at 10 uM measured after 1 hr by fluorescence assay relative to control. Also on record: scale not given: the % may be the effect or the level left. Format: functional, cell-based.
Target sequence in this assay (P37288 whole entry, looked up): as above

For experiment [6], the target named is T3, Vasopressin V1a receptor. As to the kind of experiment: Antagonist activity at human vasopressin 1a receptor expressed in HEK293 cell membranes assessed as inhibition of AVP-induced IP1 accumulation measured after 1 hr by fluorescence assay. Format: functional, cell-based.
Target sequence in this assay (P37288 whole entry): as the sequence (P37288 whole entry, looked up) above
Experiment [7] addresses T1, Oxytocin receptor (Homo sapiens). As to the kind of experiment: Antagonist activity at human OTR expressed in CHO cell membranes assessed as inhibition of OT-induced IP1 accumulation by measuring IP1 level at 100 nM measured after 1 hr by fluorescence assay relative to control. It counts as functional, cell-based. Also on record: scale not given: the % may be the effect or the level left.

The target is the same in experiment [8]. As to the kind of experiment: Antagonist activity at human OTR expressed in CHO cell membranes assessed as inhibition of OT-induced IP1 accumulation by measuring IP1 level at 10 uM measured after 1 hr by fluorescence assay relative to control. Also on record: scale not given: the % may be the effect or the level left. Format: functional, cell-based.
For experiment [9], the target named is T2, Oxytocin receptor. As to the kind of experiment: Antagonist activity at human OTR expressed in CHO cell membranes assessed as inhibition of OT-induced IP1 accumulation measured after 1 hr by fluorescence assay. It counts as functional, cell-based.
The target of experiment [10] is T3, Vasopressin V1a receptor. As to the kind of experiment: Antagonist activity at human vasopressin 1a receptor expressed in CHO cell membranes assessed as inhibition of AVP-induced IP1 accumulation by measuring IP1 level at 100 nM measured after 1 hr by fluorescence assay relative to control. Format: functional, cell-based. The arrangement: scale not given: the % may be the effect or the level left.
Target sequence in this assay (P37288 whole entry, looked up): as above

For experiment [11], the target named is T3, Vasopressin V1a receptor. As to the kind of experiment: Antagonist activity at human vasopressin 1a receptor expressed in CHO cell membranes assessed as inhibition of AVP-induced IP1 accumulation by measuring IP1 level at 10 uM measured after 1 hr by fluorescence assay relative to control. It counts as functional, cell-based. The arrangement: scale not given: the % may be the effect or the level left.
Target sequence in this assay (P37288 whole entry, looked up): as above

Experiment [12] concerns the target T3, Vasopressin V1a receptor. As to the kind of experiment: Antagonist activity at human vasopressin 1a receptor expressed in CHO cell membranes assessed as inhibition of AVP-induced IP1 accumulation by measuring IP1 level measured after 1 hr by fluorescence assay. Format: functional, cell-based.
Target sequence in this assay (P37288 whole entry): as the sequence (P37288 whole entry, looked up) above
For experiment [13], the target named is T1, Oxytocin receptor (Homo sapiens). As to the kind of experiment: Antagonist activity at human OTR expressed in HEK293 cell membranes assessed as inhibition of OT-induced increase in Ca2+ flux by measuring intracellular calcium level at 10 uM preincubated for 5 mins followed by OT addition measured after 5 mins for every 2 secs by Ca5 dye based FLIPR assay (reference value: 4.5 +/- 0.1%). Format: functional. The method, boiled down: (§1)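 HEK cells were pre-incubated 5 min with compound (10 μM) or vehicle (0.1% DMSO). Agonist was then added: OT for hOTR, AVP for hV1aR. Peak Ca5 fluorescence was taken as fold-change over baseline. A 4-parameter fit gave pEC50 and Max. Run in duplicate with 5-6 independent replicates, mean ± S.E.M.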
(In general: A change in cytosolic calcium serves as a functional read-out for many receptors and channels.)

In experiment [14] the target is T3, Vasopressin V1a receptor. As to the kind of experiment: Antagonist activity at human vasopressin 1a receptor expressed in HEK293 cell membranes assessed as inhibition of AVP-induced increase in Ca2+ flux by measuring intracellular calcium level at 10 uM preincubated for 5 mins followed by AVP addition measured after 5 mins for every 2 secs by Ca5 dye based FLIPR assay (reference value: 5.2 +/- 0.2%). Format: functional. Put shortly:
as §1
Target sequence in this assay (P37288 whole entry, looked up): as above

For experiment [15], the target named is T2, Oxytocin receptor. As to the kind of experiment: Displacement of [3H]-oxytocin from human OTR expressed in HEK293 cell membranes after 90 mins by microbeta scintillation counting method. For orientation: In a radioligand displacement assay an active substance lowers the binding of a labelled ligand.
Experiment [16] deals with T3, Vasopressin V1a receptor. As to the kind of experiment: Displacement of [3H]-vasopressin from human vasopressin 1a receptor expressed in HEK293 cell membranes after 90 mins by microbeta scintillation counting method.
Target sequence in this assay (P37288 whole entry): as the sequence (P37288 whole entry, looked up) above
The target in experiment [17] is T1, Oxytocin receptor (Homo sapiens). As to the kind of experiment: Agonist activity at human OTR expressed in HEK293 cell membranes induction of IP1 accumulation at 0.1 to 10 uM measured after 1 hr by fluorescence assay. Format: functional, cell-based. The method, boiled down:
(§2)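 IP1 accumulation in HEK or stably transfected CHO cells expressing hOTR or hV1aR. Compounds tested alone at 100 nM and 10 μM against vehicle (basal). Reference agonist was OT 10 nM at hOTR or AVP 10 nM at hV1aR. Non-transfected HEK cells given OT served as a specificity check. Mean ± S.E.M.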

Experiment [18] has as its target T3, Vasopressin V1a receptor. As to the kind of experiment: Agonist activity at human vasopressin 1a receptor expressed in HEK293 cell membranes assessed as induction of IP1 accumulation at 0.1 to 10 uM measured after 1 hr by fluorescence assay. Format: functional, cell-based. The method, boiled down:
as §2
Target sequence in this assay (P37288 whole entry, looked up): as above

In experiment [19] the target is T1, Oxytocin receptor (Homo sapiens). As to the kind of experiment: Positive allosteric modulation of human OTR expressed in HEK293 cell membranes assessed as increase in OT-induced IP1 accumulation at 10 uM measured after 1 hr by fluorescence assay. It counts as functional, cell-based. The method, boiled down:
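hOTR-transfected HEK cells treated with ~EC10 OT (3 nM) plus compound (10 μM) or vehicle (0.1% DMSO). IP1 measured and compared with OT plus vehicle. Mean ± S.E.M.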

The target is the same in experiment [20]. As to the kind of experiment: Agonist activity at human OTR expressed in HEK293 cell membranes assessed as increase in Ca2+ flux at 0.1 to 10 uM measured after 5 mins for every 2 secs by Ca5 dye based FLIPR assay. Format: functional. Put shortly:
(§3)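 Intracellular Ca2+ read by FLIPR with Ca5 dye in HEK or stably transfected CHO cells expressing hOTR or hV1aR. Compounds added alone at 100 nM and 10 μM. Response taken as the change in fluorescence.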

Experiment [21] has as its target T3, Vasopressin V1a receptor. As to the kind of experiment: Agonist activity at human vasopressin 1a receptor expressed in HEK293 cell membranes assessed as increase in Ca2+ flux at 0.1 to 10 uM measured after 5 mins for every 2 secs by Ca5 dye based FLIPR assay. Format: functional. Put shortly: as §3
Experiment [22] has as its target T1, Oxytocin receptor (Homo sapiens). As to the kind of experiment: Agonist activity at human OTR expressed in CHO cell membranes assessed as increase in Ca2+ flux at 0.1 to 10 uM measured after 5 mins for every 2 secs by Ca5 dye based FLIPR assay. Format: functional. The method, boiled down:
as §3

For experiment [23], the target named is T3, Vasopressin V1a receptor. As to the kind of experiment: Agonist activity at human vasopressin 1a receptor expressed in CHO cell membranes assessed as increase in Ca2+ flux at 0.1 to 10 uM measured after 5 mins for every 2 secs by Ca5 dye based FLIPR assay. It counts as functional. Put shortly:
as §3

Experiment [24] concerns the target T1, Oxytocin receptor (Homo sapiens). As to the kind of experiment: Agonist activity at human OTR expressed in CHO cell membranes assessed as induction of IP1 accumulation at 0.1 to 10 uM measured after 1 hr by fluorescence assay. It counts as functional, cell-based. The method, boiled down:
as §2

For experiment [25], the target named is T3, Vasopressin V1a receptor. As to the kind of experiment: Agonist activity at human vasopressin 1a receptor expressed in CHO cell membranes assessed as induction of IP1 accumulation at 0.1 to 10 uM measured after 1 hr by fluorescence assay. It counts as functional, cell-based. The method, boiled down:
as §2

The source made the active and inactive calls. The rule behind the calls is not given here. Where a SMILES comes first, the peptide text is derived from it. Bridges are numbered along the chain shown (N, C = ends). [ ]: non-standard residue; d: D form. Orn = NCCC[C@H](N)C(=O)O; Mpa = O=C(O)CCS

The Ki is the dissociation constant of the complex between target and ligand, obtained from inhibition or displacement. With `Cn1nccc1NS(=O)(=O)c1ccc(Cl)cc1`, the Activity came to 82.5% in experiment [1]; 72.5% in [2]; 112% at Vasopressin V1a receptor [4]; 105% on Vasopressin V1a receptor [5]; 90.5% in experiment [7]; 94.7% in experiment [8]. The Activity was 100% on Vasopressin V1a receptor [10] and 105% on Vasopressin V1a receptor [11]. Further, the IC50 on Oxytocin receptor [3] (read-out: pIC50 (converted)), at Vasopressin V1a receptor [6], on Oxytocin receptor [9] and at Vasopressin V1a receptor [12] was more than 10 µM in each case. The %max stood at 4% in [13] and 5% at Vasopressin V1a receptor [14]. Further, the Ki on Oxytocin receptor [15] and at Vasopressin V1a receptor [16] was more than 10 µM each time. Besides, the result (in [17]; on Vasopressin V1a receptor [18]; in experiment [19]; in [20]; at Vasopressin V1a receptor [21]; in experiment [22]) was inactive. Besides, the result (at Vasopressin V1a receptor [23]; in [24]; on Vasopressin V1a receptor [25]) was inactive.
As for `CCOc1ccc(C[C@H]2NC(=O)CCSSC[C@@H](C(=O)N3CCC[C@H]3C(=O)N[C@@H](CCCN)C(=O)NCC(N)=O)NC(=O)[C@H](CC(N)=O)NC(=O)[C@H]([C@@H](C)O)NC(=O)[C@H]([C@@H](C)CC)NC2=O)cc1` [ATOSIBAN] ([Mpa][dY](Et)ITNCP[Orn]G-NH2; disulfide 1-6), the IC50 on Oxytocin receptor [3] (read-out: IC50) was 0.372 µM.
`O=S(=O)(Nc1ccnn1-c1ccccn1)c1ccc(C(F)(F)F)cc1`: the Activity in experiment [1] was 70.6%; in [2] it was 65.5%; at Vasopressin V1a receptor [4] it was 109%; at Vasopressin V1a receptor [5], 104%; in [7], 83.2%; in experiment [8], 82.1%. Besides, the Activity at Vasopressin V1a receptor [10] stood at 84.8%; on Vasopressin V1a receptor [11] it was 83.1%. Besides, the IC50 at Oxytocin receptor [3] (read-out: pIC50 (converted)), on Vasopressin V1a receptor [6], at Oxytocin receptor [9] and on Vasopressin V1a receptor [12] was more than 10 µM throughout. Further, the %max in experiment [13] stood at 4.4%; on Vasopressin V1a receptor [14], 5.3%. Moreover, the inhibition constant (Ki) on Oxytocin receptor [15] and on Vasopressin V1a receptor [16] was more than 10 µM each time. In addition, the outcome (on Vasopressin V1a receptor [18]; in [19]; in experiment [20]; at Vasopressin V1a receptor [21]; in experiment [22]; on Vasopressin V1a receptor [23]) was inactive. Also, the result (in experiment [24]; at Vasopressin V1a receptor [25]) was inactive.
